Assay outcomes deposited in PubChem by several laboratories.
Shown are actives, neighbours in structure and some others; about 2.1% of the full set was active somewhere.
RORa activator – activators of orphan receptor RORA, primary screen, cell-based, luminescence | CHO-K1 Gal4-RORA LBD luciferase reporter; percent increase over mock-subtracted basal signal | Nuclear receptor ROR-alpha (Homo sapiens), P35398 | activation, % at 10 µM | 1.5% of 65,000 active;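 active = activation above the mean of all tested compounds plus 3 SD, cut at about 49% in these data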;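 note: 0% = DMSO-treated RORA cells and 100% = added signal equal to DMSO minus mock-transfected cells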
TNAP act mid DEA – human TNAP enzyme activators, primary screen, biochemical, luminescent, intermediate phosphate acceptor level. activation factor at 20 µM. purified TNAP, CDP-star luminescence, 100 mM DEA, 30 min; active compounds read high; scale: 0 levamisole-inhibited, 1 vehicle-only enzyme. Alkaline phosphatase, tissue-nonspecific isozyme (Homo sapiens), P05186. AID 813, 2007. 64,000 tested, under 10 active;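 active = activation factor of at least 2 at 20 µM, relative to controls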
Target sequence (P05186 whole entry, looked up): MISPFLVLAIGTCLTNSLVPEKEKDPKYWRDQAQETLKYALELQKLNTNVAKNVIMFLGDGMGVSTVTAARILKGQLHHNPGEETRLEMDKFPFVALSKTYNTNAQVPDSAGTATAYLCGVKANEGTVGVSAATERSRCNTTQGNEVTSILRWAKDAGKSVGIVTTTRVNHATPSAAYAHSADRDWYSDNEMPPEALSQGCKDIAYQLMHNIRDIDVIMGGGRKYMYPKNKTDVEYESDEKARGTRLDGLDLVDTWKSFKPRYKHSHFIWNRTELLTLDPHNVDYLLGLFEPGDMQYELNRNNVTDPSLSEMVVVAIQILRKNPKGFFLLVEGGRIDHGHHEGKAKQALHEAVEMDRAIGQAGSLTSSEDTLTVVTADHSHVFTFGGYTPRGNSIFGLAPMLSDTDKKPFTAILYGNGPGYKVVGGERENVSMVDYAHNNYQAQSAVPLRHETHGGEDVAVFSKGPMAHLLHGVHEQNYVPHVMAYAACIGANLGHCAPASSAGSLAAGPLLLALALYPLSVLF
CD11b adhes inh – inhibitors of CD11b/CD18 adhesion to fibrinogen, primary screen, K562 cells, luminescence; Integrin beta-2 (Homo sapiens) + Integrin alpha-M (Homo sapiens), P05107+P11215; 0.54% of 93,000 active; AID 1497, 2009; inhibition, % at 10 µM; ATPlite luminescence; Mn2+ added to activate the integrin;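 active = primary inhibition of 50% or more at 10 µM, then 40% or more on retest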
CD11b adhes enh – enhancers of CD11b/CD18 adhesion to fibrinogen, primary screen, K562 cells, luminescence; Integrin beta-2 (Homo sapiens) + Integrin alpha-M (Homo sapiens), P05107+P11215; ATPlite luminescence; activation, % at 10 µM; 0.07% of 93,000 active;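 active = 10 µM primary screen giving 50% or more activity, confirmed by 40% or more on retest at that dose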
SF1 activator – activators of human SF-1, primary screen, cell-based, CHO-K1, Gal4-SF-1 LBD, luciferase luminescence; Steroidogenic factor 1 (Homo sapiens), Q13285; CHO-K1 Gal4-SF-1 LBD luciferase reporter; % increase over DMSO SF-1-specific signal; activation, % at 10 µM; 1.9% of 65,000 active; AID 522, 2006;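 active = activation above the mean activation of all tested compounds plus 3 SD, cut at about 50% in these data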
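Material: CHO-K1 cells with Gal4–hSF-1 LBD chimera plus Gal4-driven luciferase / Input: 4,000 CHO-K1 cells per well / Incubation: compound exposure 20 h at 37 °C / Signal: luminescence read 15 min after SteadyLite luciferase reagent, after room-temperature equilibration / Read-out: percent activation versus DMSO / Benchmarks: DMSO negative control and −SF1 background wells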
MT1-MMP txn act – MT1-MMP promoter reporter activation – cell-based, luciferase luminescence, primary screen | HT1080 MT1-MMP promoter luciferase reporter, overnight; active compounds read high | activation factor at 10 µM | 0.16% of 86,000 active;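 active = activation factor of at least 2 for MT1-MMP transcription at 10 µM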
The depositor's hits bear a star; / = no result given.

SMILES	RORa activator	TNAP act mid DEA	CD11b adhes inh	CD11b adhes enh	SF1 activator	MT1-MMP txn act
COc1ccc2c(c1)CCc1c(C(=O)NCc3cccnc3)noc1-2	46	0.9	6	2	39	1.2
CC(c1nc2ccccc2c(=O)[nH]1)N1CCN(C)CC1 (centres undefined)	/	/	-6	-6	/	/
CCOC(=O)c1sc2nc(NC(=O)c3cccs3)sc2c1C	60*	0.9	/	/	48	1.3
Cc1c(C)c2c(C)[nH]nc2oc1=O	-5	0.9	25	0	16	2.3*
Nc1oc2ccccc2c(=O)c1C=O	/	/	-2	-5	/	/
COc1ccc2c(c1)CCc1c(C(=O)N3CCCCCC3)noc1-2	5	0.9	-1	-2	57*	1.6
O=C(OCC(=O)N1CCCCCC1)c1cccs1	14	0.9	-16	-1	55*	1.6
Cc1cc(C)c(S(=O)(=O)/N=C2\C=CC(=O)C(Cl)=C2)c(C)c1	/	/	67*	27	/	1.4
O=C(Cc1ccccc1)Nc1ccc(CN2CCOCC2)cc1	56*	0.9	/	-9	41	1.2
COC(=O)[C@@]1(Cc2ccc(OC)cc2)[C@H]2c3cc(C(=O)N4CCCC4)n(Cc4cc(F)cc5c4OCOC5)c3C[C@H]2CN1C(=O)c1ccccc1	/	/	/	/	/	1.2
Nc1c(C(=O)NCc2ccco2)sc2nc3c(cc12)C(=O)CCC3	7	0.9	-7	7	31	1.1
Cc1cc(C)cc(-n2nnc(C(=O)NCc3ccco3)c2N)c1	10	0.8	/	/	12	1.2
COc1ccc(-c2nnc3sc(-c4ccco4)nn23)cc1OC	0	1	-17	-2	-17	1.1
CC(=O)c1ccc(NC(=O)Nc2cccc(Cl)c2)cc1	/	/	97*	-7	/	1.1
CN(C)C(=O)[C@H]1C[C@@H]1[C@H](NC(=O)CNC(=O)[C@@H]1CCCN1C(=O)[C@H]1C[C@@H]1[C@H](NC(=O)OCc1ccccc1)c1ccccc1)c1ccccc1	/	/	/	/	/	1.2
CCOC(=O)c1ccc(N2Cc3ccccc3C2)cc1O	-20	0.9	3	68*	-26	1.4
COc1ccc(-c2cc3nc4c(c(=O)n3[nH]2)CCC4)cc1	54*	0.9	-10	8	63*	1.1
O=C(OCc1nc2ccccc2c(=O)[nH]1)c1cccs1	-2	0.9	-2	1	2	1.4
COCCNC(=O)C1(CC(C)C)C=CCN1C(=O)OC (centres undefined)	/	/	/	/	/	1.3
CCOC(=O)Cc1cc(=O)n2[nH]c(-c3ccccc3)cc2n1	/	/	/	/	/	1.3
COC(=O)Nc1ccc(OCc2ccccc2)cc1	32	0.9	15	2	72*	1.2
c1ccc(Cn2ccc(-c3cnc(-c4ccccc4)s3)n2)cc1	/	/	4	-4	/	0.7
CSc1nc2ccc(NS(=O)(=O)c3cccc(Cl)c3Cl)cc2s1	/	/	83	-5	/	/
Cc1nn(-c2ccccc2)c(C)c1C(=O)OCC(=O)c1c(N)n(CC(C)C)c(=O)n(C)c1=O	-48	0.9	65*	-7	-55	1.2
CCCn1c(-c2cccs2)nc2nc3ccccc3nc21	/	/	2	4	/	1.1
SMILES	RORa activator	TNAP act mid DEA	CD11b adhes inh	CD11b adhes enh	SF1 activator	MT1-MMP txn act
COc1ccccc1-c1cc(C(=O)NC(C)C)no1	33	0.9	/	/	69*	1.7
COc1cccc(-c2nnc3sc(-c4cccs4)nn23)c1	30	0.8	-2	-3	70*	1.8
Cc1ccc(-c2nc3sc4c(c3c(=O)n2N)CC(C)(C)OC4)cc1	/	/	-16	-3	/	1.1
COC(=O)c1ccc(C(/C=C/[C@@H](C)C(=O)NCc2ccccc2)NC(=O)OCc2ccccc2)cc1 (some centres undefined)	/	/	/	/	/	1.2
CCCC1(C(=O)OC)C=C2C(=C(C)C(=O)C2C)CN1 (centres undefined)	/	/	/	/	/	1.6
CCCc1ccc(OCc2ccc(C(=O)N3CCN(c4ccccn4)CC3)o2)c(OC)c1	50*	0.9	33	7	5	1.3
